Sampled rows, rich in hits. Any-hit rate of the full collection: about 1.9%.
UCH37 inh – inhibitors of human deubiquitinating enzyme UCH37 | Q9Y5K5 | purified proteasome/UCH37, Ub-AMC cleavage fluorescence | inhibition, % (no concentration beside the values) | hit rate 0.33% among 330,000;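 active = mean inhibition over replicate wells above about 20%, limit read from the data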;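 note: 0% = compound-free wells with enzyme and 100% = wells lacking proteasome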
Target sequence (Q9Y5K5 whole entry, looked up): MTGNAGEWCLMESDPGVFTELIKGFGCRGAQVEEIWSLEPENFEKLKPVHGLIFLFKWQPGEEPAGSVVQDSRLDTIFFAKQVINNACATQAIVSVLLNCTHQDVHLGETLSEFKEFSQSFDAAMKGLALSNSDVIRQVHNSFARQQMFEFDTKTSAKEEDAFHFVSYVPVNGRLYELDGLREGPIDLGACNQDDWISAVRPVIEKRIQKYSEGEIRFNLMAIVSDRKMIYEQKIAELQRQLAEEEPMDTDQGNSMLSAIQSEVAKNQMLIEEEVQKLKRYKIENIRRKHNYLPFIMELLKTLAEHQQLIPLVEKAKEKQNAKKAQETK
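Assay system: Proteasome-bound UCH37. Buffer or medium: pH 7.4 Tris-HCl (50 mM) with ovalbumin, ATP-MgCl2, DTT. Incubation: 30 min preincubation with enzyme, 25 min cleavage at room temperature. Measured by: fluorescence, ex 355 nm, em 460 nm. Read-out basis: percent inhibition. Control set: wells without proteasome as full block, compound-free enzyme plus substrate as uninhibited.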
aDG glyco act – alpha-DG glycosylation activation; Pro5-aDG cells, alpha-DG glycosylation AlphaScreen (IIH6); 0% Pro5, 100% B10-LARGE cell signal; activation, % at 10 µM; hit rate 0.22% among 360,000;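 active = activation of at least 8% versus controls, or a plate z-score of at least 8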;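 note: Pro5 are CHO cells carrying HIG-tagged alpha-DG that lacks glycosylation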
Vif imaging – inhibitors of HIV Vif. AID 602346. inhibition, % at 7.49 µM. hit rate 0.35% among 340,000. HEK293T cells, Vif self-association by quenched fluorescence, imaging, 24 h; in the data active = inhibition above about 50%, passing the limit was not always enough; inconclusive = no clear call, values can overlap the other calls; inactive = below about 31%
Glyco luc inh – blocks N-linked glycosylation in D54 reporter cells | D54 ERlucT glycosylation luciferase reporter, 24 h; percent of 100 nM tunicamycin response | hit rate 0.23% among 360,000 | reporter increase, % at 12.5 µM;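 active = mean luciferase reporter signal, scaled so untreated is 0 and the glycosylation-blocking control 100, at or above a set limit in every replicate; inconclusive = mean reaches the limit but not every replicate does; inactive = mean below the limit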;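 note: luciferase carries N-glycosylation sites so blocking glycosylation raises the light; 0% = median of neutral control wells and 100% = median of 100 nM tunicamycin wells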
MsrA act – activators of bovine methionine sulfoxide reductase A; activation, % at 10.6 µM; AID 602163; purified bovine MsrA, absorbance read-out; hit rate 0.3% among 360,000; in the data active = activation above about 7.5%;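 note: 0% = vehicle and 100% = reference activator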
MsrA inh – bovine MsrA inhibition. purified bovine MsrA, absorbance read-out. inhibition, % at 15.5 µM. hit rate 0.75% among 360,000; in the data active = inhibition above about 4.5%;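 note: 0% = vehicle wells with enzyme and 100% = reference inhibitor wells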
An asterisk follows results filed as active; ? = inconclusive; . = no result shown.

SMILES	UCH37 inh	aDG glyco act	Vif imaging	Glyco luc inh	MsrA act	MsrA inh
CC(=O)Oc1cccc(Nc2ncnc3ccccc23)c1	3	0	-9	-4	-8	1
CC(Cn1cnc([N+](=O)[O-])n1)=NNC(=O)c1ccc(Br)cc1	0	.	.	.	.	.
c1ccc(CNc2ncnc3c2cnn3-c2ccccc2)cc1	0	0	-3	26*	-11	2
COc1ccc(-c2cc(C(F)(F)F)n3nc(C(=O)NCc4ccco4)cc3n2)cc1	-76	0	-1	-1	-8	2
CCOC(=O)c1csc(-c2csc(CCNC(=O)c3ccccc3)n2)n1	.	0	51*	-3	-1	0
Cc1ccc(-c2ccc(C=N/N=C3/NC(=O)C(CC(=O)O)S3)o2)c([N+](=O)[O-])c1 (stereo unspecified)	25*	.	.	.	.	.
CCNC(=O)ON=C1CCCCC1c1ccc([N+](=O)[O-])cc1[N+](=O)[O-] (stereo unspecified)	8	.	.	.	.	.
COc1cc(OC)c(OC)cc1C=NNC(=S)NCCN1CCOCC1	-70	.	.	.	.	.
CN(C)/C=N/c1ncc(C(=O)c2ccc3ccccc3c2)s1	.	0	-3	-3	-6	4.6*
O=C(NC(=S)Nc1ccc(NC(=O)c2ccccc2)cc1)c1ccc(F)cc1	2	0	51*	-1	-3	-1
CC(=NNC(=O)c1nnn(-c2nonc2N)c1-c1ccccc1)c1ccco1	-14	.	.	.	.	.
CC(=NN1CCN(Cc2ccccc2)CC1)c1ccco1	2	.	.	.	.	.
O=C1CNC(=O)/C1=C\N1CCCCC1	5	0	15	5	-3	0
COc1cccc(Nc2cc(N3CCOCC3)c3nonc3c2[N+](=O)[O-])c1	7	0	-6	11	0	0
Cc1ccc(N2C(=O)CC(N(O)C3CC(=O)N(c4ccc(C)cc4)C3=O)C2=O)cc1 (stereo unspecified)	2	0	9	1	-2	1
CCn1ncc([N+](=O)[O-])c1C(=O)Nc1nc2cccc(C)c2s1	3	0	3	0	-6	0
COc1ccc(C(=O)NCc2oc(-c3ccccc3)cc2C(=O)O)cc1	-1	0	61*	0	-1	0
CCN(CC)CCN(Cc1cc2cc3c(cc2[nH]c1=O)OCCO3)C(=S)NCC1CCCO1 (stereo unspecified)	-148	0	0	2	-1	1
CC(C)c1ccc2[nH]c3c(c2c1)CCCC3=NNC(=O)c1ccncc1	5	.	.	.	.	.
Cn1c(-c2ccccc2)cc2c3no[n+]([O-])c3ccc21	-1	1	61*	1	-8	-1
Oc1cccc(C=NNc2cccc3cccnc23)c1	-8	.	.	.	.	.
CCCCN1C(=O)/C(=C/C=C2\Oc3ccccc3N2CC)SC1=S	6	0	69*	-4	-5	1
Cc1ccc(S(=O)(=O)N2CCN(CC(=O)NN=Cc3ccccc3OCC(=O)O)CC2)cc1	2	.	.	.	.	.
CCc1nn2c(NCCCO)cc(C)nc2c1-c1ccc(F)cc1	-16	0	-15	28*	-3	0
CC(C)(C)NC(=O)C(c1ccco1)N(C(=O)Cn1nnc(-c2ccc(F)cc2)n1)c1ccccc1 (stereo unspecified)	5	.	.	.	.	-1
SMILES	UCH37 inh	aDG glyco act	Vif imaging	Glyco luc inh	MsrA act	MsrA inh
COc1ccc2c(c1)[C@H]1[C@H](CO2)[C@H](c2ccccc2)[C@]2(C)C(=O)Nc3ccc(Cl)cc3C(=O)N12	-2	0	-4	40*	-3	0
O=C(Nc1cnccn1)Nc1ccccc1Cl	0	0	51*	2	-2	0
COc1ccc(NC(=O)COC(=O)Cc2c[nH]c3ccccc23)cc1Cl	1	0	55*	3	-6	1
CC(=O)Nc1ccc(C(=O)N/N=C/c2ccccc2OCc2ccccc2)cc1	.	0	7	41*	-4	2
N#CCC(CNc1ncc(C(F)(F)F)cc1Cl)OC(=O)c1ccc(Cl)cc1Cl (stereo unspecified)	6	0	-4	30*	0	2
COC(=O)c1cc(Cl)c(NC(=O)c2cc3ccccc3o2)cc1OC	5	0	63*	1	1	0
Cn1c(SCC(=O)NCc2cccs2)nnc1-c1ccncc1	2	0	59*	-1	-3	0
ON=Cc1cc(Br)ccc1OCc1cccc(F)c1	3	.	.	.	.	.
Nc1nnnn1N=Cc1ccccc1O	2	.	.	.	.	.
Cn1c(=O)c(=O)n(C)c2cc([N+](=O)[O-])c([N+](=O)[O-])cc21	9	1	-1	16	2	5.1*
CSc1ccc(C=NNC(=O)CN2CCN(Cc3ccc(Cl)cc3)CC2)cc1	2	.	.	.	.	.
COC(=O)C(C(=O)OC)C(c1ccccc1)C(C(=O)c1ccccc1)[N+](=O)[O-] (stereo unspecified)	4	0	53*	0	-1	0
CCOc1ccc(CC(=O)Nc2sc(Cc3ccccc3)c(C)c2C(N)=O)cc1OCC	-4	0	58*	0	-5	0
O=C(CCC(=O)N1CCOCC1)Nc1ccc(Cl)c(Cl)c1	3	0	.	.	-1	2
Cc1ccc(Cn2c(SCC(=O)NN=Cc3ccccc3OCC(=O)O)nc3ccccc32)cc1	3	.	.	.	.	.
O=C1C=CC(=O)c2c(O)c(N3CCN(CCOCCO)CC3)c(Br)c(O)c21	.	0	72*	-21	3	0
Cc1c(C(C)(C)C)sc(=NS(=O)(=O)c2ccccc2)n1C	0	.	.	.	.	.
COc1cc2cc(C(=O)Nc3ccc4c(c3)OCCO4)[nH]c2cc1OC	2	0	-5	-15	-5	4.6*
COc1cc(OC)cc(C(=O)N(CN2CCCC2=O)c2ccccc2OC)c1	-1	0	54*	1	-10	1
CCOC(=O)c1cnc2c(C)cc(C)cc2c1NCCCN1CCOCC1	1	0	-4	29*	-12	0
O=c1c2ccccc2nc(/C=C/c2cc(Br)ccc2O)n1CCO	0	0	-4	-4	-2	0
CCC(CC)C(=O)NCCc1ccc(S(N)(=O)=O)cc1	2	0	68*	2	-4	1
O=c1cc(-c2ccc(O)cc2)oc2c(C3O[C@H](CO)[C@@H](O)[C@H](O)[C@H]3O)c(O)cc(O)c12 (stereo partly specified)	7	0	-2	4	1	4
Cc1cc2oc3ccc(NCCCn4ccnc4)cc3c(=O)c2cc1C	0	1	154*	-6	-1	-1
NC(=S)NN=Cc1ccccc1OC(=O)c1cc2ccccc2oc1=O	-67	.	.	.	.	.
COc1ccc(C=NNC(=O)c2cc[n+]([O-])cc2)cc1O	16	.	.	.	.	.
CCOc1ccccc1N(CC(=O)NCC1CCCO1)C(=O)CCC(=O)Nc1nccs1 (stereo unspecified)	0	0	61*	1	4	2
O=C(CCl)N1N=C(c2ccco2)CC1c1ccco1 (stereo unspecified)	-2	1	-5	8	-14	1
CC(C)NC(=O)C(c1ccc(F)cc1)N(C(=O)CCC(=O)Nc1ccccn1)c1cccc(F)c1 (stereo unspecified)	2	0	74*	0	-6	-1
Cc1ccc(NC(=O)CSc2nc3ccccc3c(=O)n2CCCN2CCCCC2)cc1C	4	8.3*	-2	-13	3	0

Screening results (PubChem BioAssay)
